Each structure is given as a SMILES string.

In general, inhibition refers to the relative decrease from the control value, in per cent. Read a low inhibition as little suppression. What is called Ki is a measure of affinity in units of concentration, obtained from inhibition or displacement. Higher therefore signals weaker binding.

Data set [1] has as its target T1, GABA-A receptor; anion channel (Bos taurus) (UniProt P10063+P08220+P20237+P08219+P10064+P22300). The data set can be described thus: Percentage inhibition of [3H]Ro-151788 binding to GABA-A central benzodiazepine receptor in bovine brain membrane at 10 uM. The class given is cell membranes. In outline: (§1)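 Washed bovine cerebral cortex membranes, with endogenous GABA removed by Triton X-100/37 °C washes, incubated with ~0.2 nM [3H]Ro15-1788 (Kd 0.60 nM) in 50 mM Tris-citrate pH 7.4 for 90 min at 0 °C, then filtered. Nonspecific binding defined with 10 μM diazepam. Screening at 10 μM; Ki from IC50 by Cheng–Prusoff; five determinations, mean ± SEM.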

Data set [2] concerns Mus musculus. The data set can be described thus: Anticonvulsant activity against PTZ induced atacks at 30 mg/kg dose. The format is functional.
Data set [3] deals with Mus musculus. The data set can be described thus: Antianxiety activity was measured based on light/dark box thus calculated % time in light of mice at 100 mg/kg dose. The class given is functional. In outline: (§2)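 Male Swiss-Webster mice, 22–26 g, dosed orally with drug or 1% CMC vehicle (10 mL/kg), placed 30 min later in the centre of the lit side of a two-compartment light/dark box (60-W bulb 400 mm above the white floor). Time in the lit side and number of crossings counted over 5 min. Student's t-test.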

In data set [4] the test system is Mus musculus. The data set can be described thus: (§3) Anticonvulsant activity against MES-induced hindlimb extension at 30 mg/kg dose. The class given is functional.
Data set [5] concerns the target T1, GABA-A receptor; anion channel (Bos taurus). The data set can be described thus: The GABA ratio (GR) = IC50 compound + 10 uM GABA, performed in five independent experiments was calculated for the compound. The class given is protein-complex assay. In short, it runs like this:
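[3H]Ro15-1788 displacement from GABA-depleted bovine cortex membranes (0.2 nM ligand, 90 min, 0 °C, Tris-citrate pH 7.4). IC50 measured without and with 10 μM GABA and the ratio taken; five independent experiments.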

Data set [6] concerns Mus musculus. The data set can be described thus: (§4) Anticonvulsant activity against MES-induced hindlimb extension at 100 mg/kg dose. The format is organism-based. Set-up: dose 100 mg/kg. Conditions: in vivo. In outline:
(§5)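 Male Swiss-Webster mice (22–26 g) received drug in 1% CMC (10 mL/kg) 30 min before maximal electroshock through transcorneal electrodes (40 mA, 50 Hz, 0.2 s). The end point was tonic hindlimb extension, and lethality was also noted. The incidence of non-convulsing mice was analysed by χ² test.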

For data set [7], the system named is Mus musculus. The data set can be described thus: Antianxiety activity was measured based on light/dark box thus calculated no of crosses of mice at 30 mg/kg dose. The format is functional. In outline: as §2
The test system of data set [8] is Mus musculus. The data set can be described thus: Antianxiety activity was measured based on light/dark box thus calculated no of crosses of mice at 100 mg/kg dose. The class given is functional. In short, it runs like this: as §2
Data set [9] relates to Mus musculus. The data set can be described thus: Anticonvulsant activity against PTZ induced atacks at 100 mg/kg dose. The format is functional.
For data set [10], the target named is GABA-A receptor; anion channel. The data set can be described thus: Displacement of [3H]Ro-151788 from GABA-A benzodiazepine receptor of bovine brain membranes. The class given is cell membranes, Bos taurus. In outline: as §1
On the technique in general: In a radioligand displacement assay an active substance lowers the binding of a labelled ligand.

Data set [11] concerns Mus musculus. The data set can be described thus: Muscle relaxant effect measured by rotarod test at 300 mg/Kg dose in mice. The format is functional. In outline: (§6)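 Motor coordination on the rota rod in male Swiss-Webster mice (22–26 g) after oral dosing in 1% CMC (10 mL/kg), tested 30 min post-dose. Student's t-test.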
(In the rotarod test animals must keep their balance on a rotating rod.)

For data set [12], the target named is T1, GABA-A receptor; anion channel (Bos taurus). The data set can be described thus: Percentage inhibition of [3H]Ro-151788 binding to GABA-A benzodiazepine receptor in bovine brain membrane at 10 uM. The format is cell membranes. In outline:
as §1

The subject of data set [13] is Mus musculus. The description is as §3. To be noted: in vivo. Also noted: dose 30 mg/kg. The class given is ADME, organism-based. In outline:
as §5

Data set [14] relates to Mus musculus. The data set can be described thus: Muscle relaxant effect measured by rotarod test at 100 mg/Kg dose in mice. The class given is functional. In short, it runs like this: as §6
For data set [15], the system named is Mus musculus. The data set can be described thus: Antianxiety activity was measured based on light/dark box thus calculated % time in light of mice at 30 mg/kg dose. The format is functional. In short, it runs like this: as §2
Data set [16] has as its system Mus musculus. The description is as §4. The class given is functional.
For data set [17], the system named is Mus musculus. The data set can be described thus: Muscle relaxant effect measured by rotarod test at 30 mg/Kg dose in mice. The class given is functional. In short, it runs like this: as §6
Data set [18] has as its system Mus musculus. The data set can be described thus: Muscle relaxant effect measured by rotarod test at 10 mg/Kg dose in mice. The class given is functional. In short, it runs like this: as §6
Data set [19] has as its system Mus musculus. The data set can be described thus: (§7) Anticonvulsant activity against MES-induced hindlimb extension at 10 mg/kg dose. To be noted: in vivo. The format is ADME, organism-based. Also noted: dose 10 mg/kg. In outline:
as §5

The test system of data set [20] is Mus musculus. The data set can be described thus: Anticonvulsant activity against PTZ induced attacks at 10 mg/kg dose. The format is functional.
The subject of data set [21] is Mus musculus. The data set can be described thus: Antianxiety activity was measured based on light/dark box thus calculated % time in light of mice at 10 mg/kg dose. The class given is functional. In short, it runs like this:
as §2

The subject of data set [22] is Mus musculus. Described as §7. The format is functional.
The subject of data set [23] is Mus musculus. The data set can be described thus: Antianxiety activity was measured based on light/dark box thus calculated no of crosses of mice at 10 mg/kg dose. The format is functional. In outline:
as §2

Data set [24] has as its system Mus musculus. The data set can be described thus: Muscle relaxant effect measured by rotarod test at 100 mg/kg dose Flumazenil and 0.3 mg/kg Diazepam. The format is functional.
The subject of data set [25] is Mus musculus. The data set can be described thus: Antianxiety activity was measured based on light/dark box thus calculated no of crosses of mice at 100 mg/kg dose Flumazenil and 1 mg/kg Diazepam. The format is functional.
Data set [26] has as its system Mus musculus. The data set can be described thus: Anticonvulsant activity against PTZ induced atacks at 100 mg/kg dose Flumazenil and 0.3 mg/kg Diazepam. The format is functional. In short, it runs like this:
(§8)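 Male Swiss-Webster mice (22–26 g) received drug in 1% CMC (10 mL/kg) 30 min before the test, or flumazenil 40 min before. Pentylenetetrazole was then given at 75 mg/kg sc, and generalized tonic-clonic seizures were scored over the following 30 min. The incidence of non-convulsing mice was analysed by χ² test.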

The subject of data set [27] is Mus musculus. The data set can be described thus: Antianxiety activity was measured based on light/dark box thus calculated % time in light of mice at 100 mg/kg dose Flumazenil and 1 mg/kg Diazepam. The format is functional.
The species entered for data set [28] is Mus musculus. The data set can be described thus: Antianxiety activity was measured based on light/dark box thus calculated % time in light of mice. The format is functional.
The species named for data set [29] is Mus musculus. The data set can be described thus: Muscle relaxant effect measured by rotarod test. The format is functional.
Data set [30] is filed under the species Mus musculus. The data set can be described thus: Antianxiety activity was measured based on light/dark box thus calculated no of crosses of mice. The class given is functional.
Data set [31] is filed under the species Mus musculus. The data set can be described thus: Anticonvulsant activity against PTZ induced atacks. The class given is functional. In outline:
as §8

In [1], `Clc1ccc2nnc3c(-c4cccs4)cnn3c2c1` displayed an inhibition of 66%.

`CCOC(=O)c1cnn2c1n[n+]([O-])c1ccc(Cl)cc12`: the Atttacks is 15% in data set [2] and 28.1% in data set [9]. Moreover, the Time in flight is 124.6% in [3] and 106.2% in [15]. The Extension in data set [4] and in data set [16] was 0% in each case. Moreover, the GR in [5] was 1.91. The Lethality in data set [6] was found to be 0%; in data set [13], 22.2%. Also, the No. of crosses in data set [7] was 19.1; in [8], 15.2. Also, the Ki in [10] turned out to be 35 nM. Besides, the No. of falls in data set [11] is recorded as 0.33; in data set [14], 0.5. In data set [12], the inhibition was 99.8%.

In the case of `Nc1cnn2c1n[n+]([O-])c1ccc(Cl)cc12`, in data set [12], the inhibition stood at 33.9%.

With `[O-][n+]1nc2c(-c3ccsc3)cnn2c2cc(Cl)ccc21`, the Atttacks in data set [2] stood at 61.5%; in data set [9], 46.1%; in [20], 18.2%. For the same compound, the results for the No. of falls in data set [17], in [18] and in data set [14] were 0.08, 0.43 and 0.15, respectively. In addition, the Time in flight in data set [3] is reported as 107.4%; in [21] it was 94.2%; in data set [15] it was 104.3%. In addition, the results for the Extension in data set [4], in data set [22] and in [16] were 33.3%, 14.3% and 27.3%, respectively. In data set [5], the GR is 1.23. Further, the Lethality was 18.2% in [6], 28.6% in data set [19] and 22.2% in data set [13]. The No. of crosses in [7] is on record as 19; in data set [8] it was 15.3; in data set [23], 16.3. Moreover, in [10], the Ki came out at 36.3 nM. The compound also came in with an inhibition in [12] of 100%.

`Cn1cnc(-c2cnn3c2n[n+]([O-])c2ccc(Cl)cc23)n1` had an inhibition in data set [12] of 0%.

`CCOC(=O)c1ncn2c1CN(C)C(=O)c1cc(F)ccc1-2.CN1C(=O)CN=C(c2ccccc2)c2cc(Cl)ccc21` came in with a No. of falls in data set [24] of 0.46. Besides, the No. of crosses in data set [25] is 18.6. The same compound came in with an Atttacks in [26] of 14.2%. In [27], the Time in flight was 104.1%.

`Cc1nc(-c2cnn3c2n[n+]([O-])c2ccc(Cl)cc23)nn1C` registered an inhibition in data set [12] of 0%.

Turning to `CCOC(=O)c1ncn2c1CN(C)C(=O)c1cc(F)ccc1-2` [FLUMAZENIL], in [28], the Time in flight is 114.8%. The No. of falls in data set [29] amounted to 0.4. Further, the No. of crosses in [30] is on record as 15.2. Also, the Attacks in data set [31] amounted to 0%.

Take `[O-][n+]1nc2c(-c3nc[nH]n3)cnn2c2cc(Cl)ccc21`: the inhibition in data set [12] came to 44.4%.

In data set [12], `O=C(N/C=N/O)c1cnn2c1n[n+]([O-])c1ccc(Cl)cc12` displayed an inhibition of 0%.

The compound `C/C(=N\C(=O)c1cnn2c1n[n+]([O-])c1ccc(Cl)cc12)N(C)C` registered an inhibition in data set [12] of 58.5%.

The values above are taken from ChEMBL document CHEMBL1132244, “Benzodiazepine receptor ligands. 4. Synthesis and pharmacological evaluation of 3-heteroaryl-8-chloropyrazolo[5,1-c][1,2,4] benzotriazine 5-oxides” (J Med Chem, 1999).
